NOD2 RIPK2 PPI: inhibitors of human NOD2-RIPK2 interaction | O43353 | 360,000 compounds, 0.38% hits | inhibition, % at 4.98 µM | AID 624267 | CHO BLA complementation NOD2-RIPK2, CCF4 ratio; in the data active means inhibition above about 21%;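 further: 0% = vehicle only and 100% = reference blocker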
Target sequence (O43353 whole entry, looked up): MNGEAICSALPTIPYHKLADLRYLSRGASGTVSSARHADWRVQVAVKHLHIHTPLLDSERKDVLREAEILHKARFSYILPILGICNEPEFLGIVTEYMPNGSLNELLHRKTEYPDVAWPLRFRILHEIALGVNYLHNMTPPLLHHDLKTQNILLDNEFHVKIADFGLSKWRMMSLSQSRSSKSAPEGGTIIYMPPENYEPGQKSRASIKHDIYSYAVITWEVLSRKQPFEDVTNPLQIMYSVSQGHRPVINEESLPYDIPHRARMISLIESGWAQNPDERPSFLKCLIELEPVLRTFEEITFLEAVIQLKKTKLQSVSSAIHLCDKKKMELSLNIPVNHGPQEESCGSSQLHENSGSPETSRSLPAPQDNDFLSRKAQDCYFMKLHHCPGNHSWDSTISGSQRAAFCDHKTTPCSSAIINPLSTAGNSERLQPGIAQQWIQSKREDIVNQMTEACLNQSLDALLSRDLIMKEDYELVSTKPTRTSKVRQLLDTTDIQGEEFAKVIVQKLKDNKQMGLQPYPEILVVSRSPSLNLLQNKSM
SR-BI HDL uptake: inhibitors of mouse SR-BI mediated HDL lipid uptake; Q61009; ldlA[mSR-BI] CHO cells, DiI-HDL uptake fluorescence, 3 h; inhibition, % at 12.5 µM; 320,000 compounds, 0.96% hits;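 active means mean replicate inhibition of at least 70% and a set share of replicates each scoring 70 or more; inconclusive means meets just one of the two criteria; inactive means fails both criteria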;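 further: 0% = median of neutral control wells and 100% = median of positive control wells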
SR-BI DiI-HDL act: enhances SR-BI lipid uptake from DiI-HDL | activation, % at 12.5 µM | 320,000 compounds, 0.096% hits | CHO ldlA[mSR-BI] cells, DiI-HDL uptake fluorescence, 3 h; 100 = double the neutral-control signal;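 active means mean replicate activation of at least 60% and every replicate at or above 60%; inconclusive means mean or all-replicate condition met, but not both; inactive means mean below 60% and not all replicates reaching 60%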;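 further: 0% = median plate neutral-control signal and 100% = twice that signal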
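Test system: SR-BI-overexpressing, LDLR-lacking CHO cells; Also added: labelled HDL, 10 µg/mL; Measured by: bottom-read cell fluorescence after medium removal, ex 550/em 595 nm; Timing: 3 h uptake period with compound, 37 °C; Buffer or medium: F12, 0.5% BSA, 25 mM HEPES; Doses: single compound concentration, delivered by pin transfer.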
TLR9-MyD88 block: TLR9-MyD88 interaction inhibition; Q9NR96+Q99836; AID 504734; 340,000 compounds, 0.21% hits; inhibition, % at 4.98 µM; CHO BLA complementation TLR9-MyD88, CCF4 FRET ratio;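 active means inhibition above the mean over all tested compounds plus 3 SD, cut at about 21% in these data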;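 further: 0% = DMSO only wells and 100% = clavulanate BLA inhibitor control wells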
Lipid droplet: modulators of hepatic lipid droplet formation; inhibition, % at 6.5 µM; 240,000 compounds, 0.4% hits; AML12 mouse hepatocytes, oleate lipid droplets, BODIPY imaging; AID 1656;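 active means lipid droplet intensity inhibited by at least 50%, with more than 500 cells counted; inconclusive means wells with under 300 cells, treated as cytotoxic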
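Assay system: AML12 mouse liver cells | Compound dosing: One dose, 6.5 µM compound | Read-out basis: Droplet intensity reduction, % inhibition | Measured by: Fluorescence imaging, 20x objective, two fields per well | Schedule: Overnight treatment with compound plus oleate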
TLR4 MyD88 comp: TLR4-MyD88 interaction inhibition in cells | 200,000 compounds, 0.18% hits | inhibition, % at 8.4 µM | HeLa CL3-4 TLR4/MyD88 BLA complementation, FRET ratio | AID 861 | O00206+Q99836; in the data active means inhibition above about 25%;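 further: 0% = vehicle and 100% = reference inhibitor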
* = called active by the depositor. A selection: hits, their analogues and other compounds. The true share with any hit is near 1.6%.

Screening COc1ccc(N2CCN(c3nc4c(c(=O)n(C)c(=O)n4C)n3CCCc3ccccc3)CC2)cc1 returned NOD2 RIPK2 PPI 6, SR-BI HDL uptake -373, SR-BI DiI-HDL act 373* and TLR9-MyD88 block -7.
Screening Cc1ccc(-c2nn(-c3ccccc3)cc2C(=O)O)o1 returned Lipid droplet 10 and TLR4 MyD88 comp 2.
For Cc1cc(N2C(=O)CC(N3CCN(C(c4ccccc4)c4ccccc4)CC3)C2=O)no1 (stereo unspecified) the results were NOD2 RIPK2 PPI -11, SR-BI HDL uptake -41, SR-BI DiI-HDL act 41, TLR9-MyD88 block 2, Lipid droplet -5 and TLR4 MyD88 comp -2.
For Oc1[nH]c(N=C2N=c3ccccc3=N2)c2ccccc12 the results were NOD2 RIPK2 PPI 13, TLR9-MyD88 block 10 and Lipid droplet -11.
`COc1ccc(/C=C\C(=O)O[C@@H]2C(O)C(O[C@@H]3OC(C)[C@H](O[C@@H]4OCC(O[C@H]5O[C@H](CO)[C@@H](O)C(O)C5O)C(O)C4O)C(O)C3O)[C@H](OC(=O)[C@]34CCC(C)(C)C[C@@H]3C3=CCC5[C@@]6(C)CC(O)C(O[C@@H]7OC(CO)C(O)[C@H](O)[C@H]7O)[C@@](C)(C(=O)O)C6CC[C@@]5(C)[C@]3(CO)CC4)O[C@H]2C)cc1` (stereo partly specified) gave NOD2 RIPK2 PPI 13, SR-BI HDL uptake 37, SR-BI DiI-HDL act -37 and TLR9-MyD88 block 24*.
For COc1ccc(NC(=O)c2cn(-c3ccccc3)nc2-c2ccncc2)cc1 the results were NOD2 RIPK2 PPI 6, SR-BI HDL uptake 49, SR-BI DiI-HDL act -49, TLR9-MyD88 block -13, Lipid droplet 4 and TLR4 MyD88 comp -3.
`O=C(NNC(=O)c1ccc2ccccc2c1O)c1cccs1` gave NOD2 RIPK2 PPI 0, SR-BI HDL uptake 106*, SR-BI DiI-HDL act -106, TLR9-MyD88 block 9 and Lipid droplet -14.
For CCSc1nc2cc(OC)c(OC)cc2c(=O)n1CCc1ccccc1 the results were NOD2 RIPK2 PPI 1, SR-BI HDL uptake 71*, SR-BI DiI-HDL act -71, TLR9-MyD88 block -6, Lipid droplet 6 and TLR4 MyD88 comp 10.
For CCOc1cc(NC(=O)C2CC2)c(OCC)cc1NC(=O)c1cc(OC)c(OC)c(OC)c1 the results were NOD2 RIPK2 PPI -10, SR-BI HDL uptake 23, SR-BI DiI-HDL act -23, TLR9-MyD88 block -2 and Lipid droplet -6.
For N#Cc1c(N)c2ccccn2c1C(=O)c1ccc(Br)cc1 the results were NOD2 RIPK2 PPI 1, SR-BI HDL uptake 39, SR-BI DiI-HDL act -39, TLR9-MyD88 block -4 and Lipid droplet 4.
Screening COc1cc(NC(=O)CCn2c(=S)[nH]c3ccccc3c2=O)cc(OC)c1OC returned NOD2 RIPK2 PPI -2 and TLR9-MyD88 block 2.
For CCC(=O)N1CCN(c2nc3ccc(Br)cc3s2)CC1 the results were NOD2 RIPK2 PPI -7, SR-BI HDL uptake 8, SR-BI DiI-HDL act -8, TLR9-MyD88 block 4 and Lipid droplet -10.
Screening Cc1ccc(Nc2c([N+](=O)[O-])cc(C(=O)N3CC(=O)Nc4ccccc43)cc2[N+](=O)[O-])c(C)c1 returned NOD2 RIPK2 PPI 4, SR-BI HDL uptake 75*, SR-BI DiI-HDL act -75, TLR9-MyD88 block -1 and TLR4 MyD88 comp -4.
Screening COc1ccccc1OCCn1cc(/C=N/NC(N)=S)c2ccccc21 returned NOD2 RIPK2 PPI -14, SR-BI HDL uptake 77*, SR-BI DiI-HDL act -77, TLR9-MyD88 block 12, Lipid droplet -44 and TLR4 MyD88 comp 7.
For CCOC(=O)CC1C(=O)NCCN1C1CCCC1 (stereo unspecified) the results were NOD2 RIPK2 PPI -8, SR-BI HDL uptake -3, SR-BI DiI-HDL act 3, TLR9-MyD88 block 3, Lipid droplet -3 and TLR4 MyD88 comp 1.
For Cc1ccc(/C=C/C(=O)Nc2ccc([N+](=O)[O-])cc2)o1 the results were NOD2 RIPK2 PPI 6, SR-BI HDL uptake 75*, SR-BI DiI-HDL act -75, TLR9-MyD88 block -3 and TLR4 MyD88 comp -3.
Cc1nc(NC(=O)CSc2ccccc2N)sc1C was read as Lipid droplet -1 and TLR4 MyD88 comp 4.
For Cc1c(NC(=O)c2cc(-c3cccs3)nc3ccccc23)c(=O)n(-c2ccccc2)n1C the results were NOD2 RIPK2 PPI -4, SR-BI HDL uptake 77*, SR-BI DiI-HDL act -77, TLR9-MyD88 block 7, Lipid droplet -2 and TLR4 MyD88 comp 1.
For COc1ccc(NC(=O)C(CC(C)C)NC(=O)C2CCC(C)CC2)c(OC)c1 (stereo unspecified) the results were NOD2 RIPK2 PPI -3, SR-BI HDL uptake 72*, SR-BI DiI-HDL act -72, TLR9-MyD88 block -4, Lipid droplet -2 and TLR4 MyD88 comp 6.
Screening Cc1ccc(-c2cc(C(=O)NC3CCCCC3)no2)cc1 returned NOD2 RIPK2 PPI -4, TLR9-MyD88 block -3 and Lipid droplet 12.
`CCOc1ccccc1NC(=O)CN1C(=O)COc2ccc(C)cc21` gave NOD2 RIPK2 PPI -2, SR-BI HDL uptake 19, SR-BI DiI-HDL act -19, TLR9-MyD88 block -1 and Lipid droplet -1.
O=C(c1ccccc1)N1C(=O)C(c2ccccc2)Oc2ccccc21 (stereo unspecified) was read as NOD2 RIPK2 PPI -9, TLR9-MyD88 block -6 and Lipid droplet -11.
Screening O=C(CSc1ccccc1)Nc1ccc2c(c1)C(=O)NC2=O returned NOD2 RIPK2 PPI -4, SR-BI HDL uptake -9, SR-BI DiI-HDL act 9, TLR9-MyD88 block 2 and Lipid droplet -2.
Screening CCCC(O)(c1ccc(Cl)cc1)C(CN1CCOCC1)c1ccc(Cl)cc1 (stereo unspecified) returned NOD2 RIPK2 PPI -10, SR-BI HDL uptake 79*, SR-BI DiI-HDL act -79, TLR9-MyD88 block -60 and Lipid droplet -2.
Cc1ccc(NC(=O)c2ccc(S(=O)(=O)N3CCCCC3)cc2)nc1 was read as NOD2 RIPK2 PPI -12, SR-BI HDL uptake -9 and TLR9-MyD88 block -9.
Screening Cn1c(=O)c2c(nc3sccn32)n(C)c1=O returned NOD2 RIPK2 PPI -5, SR-BI HDL uptake -69, SR-BI DiI-HDL act 69*, TLR9-MyD88 block 8, Lipid droplet -4 and TLR4 MyD88 comp -5.
`Oc1ccccc1C=NNC(=S)NN=Cc1ccccc1O` gave NOD2 RIPK2 PPI 11, SR-BI HDL uptake 133*, SR-BI DiI-HDL act -133 and TLR9-MyD88 block 11.
CCOc1ccc2c(c1)c(C(C)=O)c(C)n2-c1ccccc1 was read as NOD2 RIPK2 PPI 0, SR-BI HDL uptake 74*, SR-BI DiI-HDL act -74, TLR9-MyD88 block -2, Lipid droplet 1 and TLR4 MyD88 comp -17.
`Cc1ccc(NC(=O)CCc2c(C)nn(-c3ccc(N4CCOCC4)nn3)c2C)cc1C` gave NOD2 RIPK2 PPI 1, SR-BI HDL uptake 79*, SR-BI DiI-HDL act -79, TLR9-MyD88 block -7 and Lipid droplet -10.

Bioassay records: PubChem BioAssay, several laboratories
